Data reported in ChEMBL document CHEMBL4346661, “Design, synthesis and evaluation of novel diaryl-1,5-diazoles derivatives bearing morpholine as potent dual COX-2/5-LOX inhibitors and antitumor agents” (Eur J Med Chem, 2019).

Legend:
[1] = Inhibition of 5-LOX assessed as calcium ionophore A23187-stimulated LTB4 production preincubated for 30 mins followed by calcium ionophore A23187 addition and measured after 30 mins by ELISA
[2] = tested on: HeLa; experiment: Antiproliferative activity against human HeLa cells incubated for 48 hrs by MTT assay; format: functional, cell-based
Procedure, shortened: (§1)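 MTT assay on F10 (murine melanoma), HeLa, A549, MCF-7 and 293T (human renal epithelium) cells. IC50 given as mean ± SD of three independent experiments.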

[3] = tested on: A549; experiment: Antiproliferative activity against human A549 cells incubated for 48 hrs by MTT assay; format: functional, cell-based; details: A549, 48 h
Procedure, shortened: as §1

[4] = tested on: MCF7; experiment: Antiproliferative activity against human MCF7 cells incubated for 48 hrs by MTT assay; format: functional, cell-based; details: MCF7, 48 h
Procedure, shortened: as §1

[5] = tested on: HEK-293T; experiment: Antiproliferative activity against human 293T cells incubated for 48 hrs by MTT assay; format: cell-based
Procedure, shortened: as §1

[6] = target: T1, Prostaglandin G/H synthase 2 (Homo sapiens, UniProt P35354); experiment: Inhibition of COX2 (unknown origin) using arachidonic acid as substrate incubated for 10 mins by Ellman's reagent based COX-1/COX-2 ELISA assay
T1 sequence (P35354 whole entry): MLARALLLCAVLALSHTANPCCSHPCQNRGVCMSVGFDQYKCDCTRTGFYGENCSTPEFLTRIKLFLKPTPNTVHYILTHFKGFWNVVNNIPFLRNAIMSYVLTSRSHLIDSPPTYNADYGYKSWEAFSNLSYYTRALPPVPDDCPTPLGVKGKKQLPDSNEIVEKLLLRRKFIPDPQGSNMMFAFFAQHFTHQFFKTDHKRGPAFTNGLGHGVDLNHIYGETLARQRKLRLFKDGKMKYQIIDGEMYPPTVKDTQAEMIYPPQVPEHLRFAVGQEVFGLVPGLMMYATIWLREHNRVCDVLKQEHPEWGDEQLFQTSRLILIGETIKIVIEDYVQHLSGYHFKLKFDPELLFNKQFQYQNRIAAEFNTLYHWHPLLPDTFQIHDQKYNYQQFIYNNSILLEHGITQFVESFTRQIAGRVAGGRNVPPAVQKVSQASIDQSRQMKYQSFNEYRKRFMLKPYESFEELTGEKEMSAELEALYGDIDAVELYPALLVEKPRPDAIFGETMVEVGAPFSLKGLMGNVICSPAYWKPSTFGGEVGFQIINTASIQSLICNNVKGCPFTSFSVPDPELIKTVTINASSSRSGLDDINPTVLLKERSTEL

[7] = tested on: B16-F10; experiment: Antiproliferative activity against mouse B16F10 cells incubated for 48 hrs by MTT assay; format: functional, cell-based; details: B16-F10, 48 h
Procedure, shortened: as §1

SMILES | IC50 [1] | IC50 [2] | IC50 [3] | IC50 [4] | IC50 [5] | IC50 [6] | IC50 [7]
CCOc1ccc(-c2cc(C(=O)N3CCSCC3)nn2-c2ccc(S(N)(=O)=O)cc2)cc1 | 0.97 µM | 21.6 µM | > 100 µM | 16.5 µM | 169 µM | 0.97 µM | 32.3 µM
NS(=O)(=O)c1ccc(-n2nc(C(=O)N3CCSCC3)cc2-c2cccc(F)c2)cc1 | 1.32 µM | 13.2 µM | 14.5 µM | 14.4 µM | 176 µM | 0.19 µM | 10.3 µM
NS(=O)(=O)c1ccc(-n2nc(C(=O)N3CCOCC3)cc2-c2cccc(F)c2)cc1 | 2.01 µM | 51.3 µM | 25.7 µM | 18.9 µM | 180 µM | 0.23 µM | 30.1 µM
NS(=O)(=O)c1ccc(-n2nc(C(=O)NCCCN3CCOCC3)cc2-c2ccccc2)cc1 | 0.93 µM | 27.4 µM | 20.5 µM | 18.1 µM | 156 µM | 0.42 µM | 21.8 µM
NS(=O)(=O)c1ccc(-n2nc(C(=O)OCCN3CCOCC3)cc2-c2ccc(F)cc2)cc1 | 0.84 µM | > 100 µM | > 100 µM | 19.3 µM | 146 µM | 0.21 µM | 18.1 µM
Cc1ccc(-c2cc(C(=O)N3CCSCC3)nn2-c2ccc(S(N)(=O)=O)cc2)cc1 | 1.57 µM | 13.6 µM | 19.9 µM | 18.1 µM | 106 µM | 0.89 µM | 15.5 µM
NS(=O)(=O)c1ccc(-n2nc(C(=O)N3CCSCC3)cc2-c2ccc(Br)cc2)cc1 | 1.21 µM | 16 µM | 17.7 µM | 14.6 µM | 197 µM | 1.28 µM | 12.1 µM
COc1ccc(-c2cc(C(=O)NCCCN3CCOCC3)nn2-c2ccc(S(N)(=O)=O)cc2)cc1 | 0.98 µM | > 100 µM | 19.2 µM | 16.3 µM | 200 µM | 0.71 µM | 13 µM
NS(=O)(=O)c1ccc(-n2nc(C(=O)OCCN3CCOCC3)cc2-c2ccc(Cl)cc2)cc1 | 0.87 µM | 25.4 µM | 23 µM | 25.8 µM | 122 µM | 0.25 µM | 22 µM
NS(=O)(=O)c1ccc(-n2nc(C(=O)N3CCSCC3)cc2-c2ccc(F)cc2)cc1 | 1.27 µM | 29.2 µM | 18.2 µM | 18.2 µM | 174 µM | 0.21 µM | 26.4 µM
NS(=O)(=O)c1ccc(-n2nc(C(=O)N3CCOCC3)cc2-c2ccc(Cl)cc2)cc1 | 1.79 µM | > 100 µM | > 100 µM | > 100 µM | > 300 µM | 0.35 µM | > 100 µM
NS(=O)(=O)c1ccc(-n2nc(C(=O)N3CCSCC3)cc2-c2ccc(Cl)cc2)cc1 | 2.31 µM | > 100 µM | > 100 µM | 39.8 µM | 232 µM | 0.23 µM | > 100 µM
Cc1ccc(-c2cc(C(=O)N3CCOCC3)nn2-c2ccc(S(N)(=O)=O)cc2)cc1 | 1.24 µM | > 100 µM | 22.8 µM | 17.9 µM | 190 µM | 0.93 µM | 21.4 µM
NS(=O)(=O)c1ccc(-n2nc(C(=O)OCCN3CCOCC3)cc2-c2ccc(C(F)(F)F)cc2)cc1 | 0.81 µM | 24.6 µM | 27.8 µM | 16.7 µM | 148 µM | 0.19 µM | 21.5 µM
COc1ccc(-c2cc(C(=O)OCCCN3CCOCC3)nn2-c2ccc(S(N)(=O)=O)cc2)cc1 | 0.87 µM | 26.7 µM | 18.2 µM | 19.8 µM | 169 µM | 1.05 µM | 13.7 µM
NS(=O)(=O)c1ccc(-n2nc(C(=O)O)cc2-c2ccc(C(F)(F)F)cc2)cc1 |  | 26.5 µM | 22.5 µM | 24.8 µM | 190 µM |  | 23.8 µM
NS(=O)(=O)c1ccc(-n2nc(C(=O)N3CCOCC3)cc2-c2ccc(F)cc2)cc1 | 0.89 µM | > 100 µM | 27.5 µM | 20 µM | 206 µM | 0.23 µM | 20.5 µM
CCOc1ccc(-c2cc(C(=O)N3CCOCC3)nn2-c2ccc(S(N)(=O)=O)cc2)cc1 | 0.95 µM | 27.2 µM | 41.7 µM | 15 µM | 116 µM | 2.99 µM | 18.6 µM
COc1ccc(-c2cc(C(=O)N3CCOCC3)nn2-c2ccc(S(N)(=O)=O)cc2)cc1 | 0.93 µM | 21.6 µM | 19.6 µM | 16 µM | 207 µM | 2.01 µM | 20.8 µM
NS(=O)(=O)c1ccc(-n2nc(C(=O)OCCCN3CCOCC3)cc2-c2ccccc2)cc1 | 0.82 µM | 22.4 µM | 17.7 µM | 17.2 µM | 95.5 µM | 0.56 µM | 22.7 µM
COc1cccc(-c2cc(C(=O)N3CCSCC3)nn2-c2ccc(S(N)(=O)=O)cc2)c1 | 1.19 µM | 20.3 µM | 16 µM | 17.9 µM | 177 µM | 1.95 µM | 13 µM
NS(=O)(=O)c1ccc(-n2nc(C(=O)N3CCOCC3)cc2-c2ccccc2)cc1 | 1.19 µM | > 100 µM | 26.1 µM | 16.5 µM | 184 µM | 0.69 µM | 16.2 µM
NS(=O)(=O)c1ccc(-n2nc(C(=O)NCCN3CCOCC3)cc2-c2ccccc2)cc1 | 0.96 µM | 21.8 µM | > 100 µM | 39.2 µM | 151 µM | 0.64 µM | 30.8 µM
COc1ccc(-c2cc(C(=O)N3CCSCC3)nn2-c2ccc(S(N)(=O)=O)cc2)cc1 | 1.01 µM | 24.1 µM | 17.2 µM | 19.7 µM | 211 µM | 1.21 µM | 13.2 µM
NS(=O)(=O)c1ccc(-n2nc(C(=O)N3CCOCC3)cc2-c2cccc(Cl)c2)cc1 | 1.33 µM | 17.9 µM | 24.6 µM | 15.8 µM | 114 µM | 0.24 µM | 14.6 µM
NS(=O)(=O)c1ccc(-n2nc(C(=O)NCCN3CCOCC3)cc2-c2ccc(Cl)cc2)cc1 | 0.89 µM | 20 µM | 19.5 µM | 23 µM | 112 µM | 0.31 µM | > 100 µM
CCOc1ccc(-c2cc(C(=O)NCCCN3CCOCC3)nn2-c2ccc(S(N)(=O)=O)cc2)cc1 | 0.84 µM | 19.2 µM | 17.8 µM | 15 µM | 138 µM | 0.91 µM | 12.9 µM
NS(=O)(=O)c1ccc(-n2nc(C(=O)N3CCOCC3)cc2-c2ccc(C(F)(F)F)cc2)cc1 | 2.59 µM | 27.7 µM | 25.2 µM | 20 µM | 199 µM | 0.39 µM | 21.8 µM
